What was measured:
[1] = species on record: Homo sapiens; test: Particle size of LDL after incubation with the compound (0.0055%); format: functional
Outline: (§1)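 Lipoproteins (LDL 1.019–1.063, HDL 1.063–1.21 ×10³ kg/m³) isolated from human serum by KBr/NaCl density-gradient ultracentrifugation. LDL (0.5 mg/mL) or HDL (2.0 mg/mL) incubated 10 min at room temperature in PBS pH 7.40 with 0–0.33% (w/v) agent. Size measured by photon correlation spectroscopy (120°, 632 nm, 72 s accumulation) and reported as mass-weighted mean ± standard error.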

[2] = species on record: Homo sapiens; test: Particle size of HDL after incubation with the compound (0.01%); format: functional; outline: as §1

For `C[C@@H]1CC[C@@]2(OC1)O[C@H]1[C@@H](O)[C@H]3[C@@H]4CC[C@H]5C[C@@H](O[C@@H]6O[C@H](CO)[C@H](O[C@@H]7O[C@H](CO)C(O)[C@H](O[C@@H]8OC[C@@H](O)[C@H](O)[C@H]8O)[C@H]7O[C@@H]7O[C@H](CO)[C@H](O)[C@H](O[C@@H]8O[C@H](CO)[C@@H](O)[C@H](O)[C@H]8O)[C@H]7O)[C@H](O)[C@H]6O)[C@H](O)C[C@]5(C)[C@H]4CC[C@]3(C)[C@H]1[C@@H]2C` (some centres not stated), which Activity [1] is on record?
The Activity was “Increase”.

What about the Activity [2] of the same molecule?
Its Activity is “Increase”.

From ChEMBL document CHEMBL1128600, “The cholesterol derivative of a triantennary galactoside with high affinity for hepatic asialoglycoprotein receptor: a potent cholesterol lowering agent” (J Med Chem, 1995)
